From PubChem BioAssay
This is a sample that favours compounds with a hit; in the whole collection about 4.9% have one here.
CHT inh = inhibitors of human choline transporter CHT. B-score at 10 µM. AID 488975. 310,000 tested, 0.86% active. Q9GZV3. CHT-expressing cells, membrane potential dye, choline response; stronger effect = lower value;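 active = B-score over 3 SD under the library average, and starting fluorescence ratio not unusually high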;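 note: choline stimulus applied at its EC90 after an EC20 pre-addition; B-score computed on integrated fluorescence ratio after choline addition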
Target sequence (Q9GZV3 whole entry, looked up): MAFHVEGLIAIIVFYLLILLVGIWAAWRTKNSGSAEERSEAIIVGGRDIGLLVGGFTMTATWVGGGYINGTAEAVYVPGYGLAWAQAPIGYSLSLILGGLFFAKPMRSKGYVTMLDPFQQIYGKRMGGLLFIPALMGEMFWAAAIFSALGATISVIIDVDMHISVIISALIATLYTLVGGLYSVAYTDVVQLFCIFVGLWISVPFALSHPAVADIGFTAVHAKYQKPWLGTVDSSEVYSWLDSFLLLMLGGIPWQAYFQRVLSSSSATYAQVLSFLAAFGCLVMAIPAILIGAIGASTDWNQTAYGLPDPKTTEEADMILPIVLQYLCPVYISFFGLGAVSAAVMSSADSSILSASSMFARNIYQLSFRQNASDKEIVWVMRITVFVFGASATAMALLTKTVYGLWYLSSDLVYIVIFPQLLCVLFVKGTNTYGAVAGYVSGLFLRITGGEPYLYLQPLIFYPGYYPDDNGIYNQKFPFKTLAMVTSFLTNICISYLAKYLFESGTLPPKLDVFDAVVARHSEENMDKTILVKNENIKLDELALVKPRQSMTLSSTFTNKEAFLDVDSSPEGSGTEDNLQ
HSF1 inhib = HSF1 inhibition. 300,000 tested, 0.77% active. activity change, negative = inhibition, % at 7.5 µM (by protocol). AID 2098. NIH3T3-HGL HSE-luciferase, MG132-induced, luminescence 8 h; stronger effect = lower value;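 active = more than half of replicate wells show activity change below -50%, luminescence cut by over half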;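 note: luciferase reports HSF-1 transcriptional activity via heat shock element; 0% = median of DMSO wells and -100% = zero luminescence signal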
HSF1 activator = increases HSF-1 driven luciferase reporter signal | 300,000 tested, 1.7% active | NIH3T3-HGL HSF-1 luciferase reporter, MG132, 8 h; 100% = twice DMSO control signal | activation, % at 9 µM;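 active = mean replicate activation of at least 50% with a set share of replicates each reaching 50%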;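 note: 0% = median of the neutral control wells and 100% = twice that signal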
Lipid droplet = hepatic lipid droplet formation modulation. 240,000 tested, 0.4% active. AID 1656. inhibition, % at 6.5 µM. AML12 mouse hepatocytes, oleate lipid droplets, BODIPY imaging;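 active = lipid droplet intensity inhibited by at least 50%, with more than 500 cells counted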
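Test system: AML12 hepatocytes (mouse); reagent: oleate loading, 100 µM; dosing: one dose, 6.5 µM compound; incubation: overnight exposure; signal: fluorescence imaging, 20x objective, two fields per well; read-out basis: % inhibition of corrected integrated BODIPY droplet signal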
PHOSPHO1 inh = PHOSPHO1 (human) inhibition | recombinant PHOSPHO1, absorbance phosphatase assay | inhibition, % at 13.3 µM | 290,000 tested, 1.1% active | AID 1565; in the data active = inhibition above about 60%
CHT PAM = allosterically activates the human high affinity choline transporter. CHT-expressing cells, membrane potential dye, choline EC20; stronger effect = higher value; LV-AA mutant CHT in HEK293 cells. B-score at 10 µM. 310,000 tested, 0.49% active;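 active = initial fluorescence not abnormally high and integrated response B-score, plate-corrected, over 3 SD above library mean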
Lipid drop inh = hepatic lipid droplet formation inhibition, confirmed; shares compounds with Lipid droplet; AML12 mouse hepatocytes, BODIPY lipid droplet imaging; droplets induced with 100 µM oleic acid; inhibition, % at 5.2 µM; 870 tested, 65% active; AID 463183;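 active = inhibition of lipid droplet metric at least 50%, with more than 300 cells in each of four replicates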;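 note: plate controls were DMSO with oleic acid for no effect and 5 µM Triacsin-C for full effect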
AML12 cytotox = counter-screen for cytotoxicity in AML12 mouse hepatocytes. shares compounds with Lipid droplet. AID 463200. z-score at 5 µM. DAPI nuclear morphology cytotoxicity imaging; stronger effect = higher value; cells fed 100 µM oleate overnight. 870 tested, 3% active; in the data active = z-score above about 6.3;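 note: compound exposure lasted overnight at 37 °C before fixation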
AML12 tox conf = confirmation of cytotoxicity in AML12 mouse hepatocytes; shares compounds with Lipid droplet; AML12 mouse hepatocyte viability, ATP luminescence; cells loaded with 100 µM oleic acid; cytotoxicity, % at 50 µM; 530 tested, under 10 active; AID 463219;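 active = cytotoxicity above 50% in each of four replicates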;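 note: compound exposure lasted overnight at 37 °C before the ATP read; 0% = DMSO-treated cells and 100% = wells with no cells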
* marks the source's active call; other numbers are inactive results; i = inactive; nt = no result shown.

SMILES	CHT inh	HSF1 inhib	HSF1 activator	Lipid droplet	PHOSPHO1 inh	CHT PAM	Lipid drop inh	AML12 cytotox	AML12 tox conf
CCOc1ccc(CCNC(=O)COC(=O)c2cc([N+](=O)[O-])ccc2N2CCOCC2)cc1OCC	i	25	49	68*	43	i	103*	-0.41	18
Cc1cccc(Nc2ncnc3ccccc23)c1	i	2	-2	66*	-6	i	53*	13*	nt
Cn1c(N)c(C(=O)COC(=O)c2cncc(Br)c2)c(=O)n(C)c1=O	i	-6	3	-10	-12	i	nt	nt	nt
Cc1[nH]n(-c2ccccc2)c(=O)c1N=Nc1ccc(C(=O)O)cc1	i	-7	3	51*	-34	i	31	-0.38	nt
CCOc1ccc(-c2nonc2NC(=O)c2ccco2)cc1	i	-5	-3	74*	27	i	93*	-0.94	14
CC(C)(OC(=O)NC(=O)C(F)(F)F)C(C)(C)OC(=O)NC(=O)C(F)(F)F	i	nt	nt	6	29	i	nt	nt	nt
Cc1cc[n+](CCC(=O)O)c2ccccc12	i	-5	7	9	19	i	nt	nt	nt
O=C(NCc1ccco1)c1ccc(Cn2c(=O)c3ccccc3n(Cc3ccc(Cl)cc3)c2=O)cc1	i	5	32	56*	-62	i	48	-0.48	nt
C=CCOC(=O)C(=O)/C=C/c1coc2ccccc2c1=O	i	2	1	-2	40	i	nt	nt	nt
COC(c1ccccc1)c1nnc(CCC(=O)N2CCN(C3CCCC3)CC2)o1 (stereo not given)	i	-7	0	10	22	i	nt	nt	nt
CCOc1ccc(CN(C)C(=O)CNC(=O)Cc2cccc3ccccc23)cc1	i	2	-4	77*	23	i	101*	-0.97	11
COC(C[C@H](O)[C@H](C)[C@@H](O)COCc1ccccc1)OC	nt	-1	21	14	9	nt	nt	nt	nt
CCC(CC)C(=O)Nc1nnc(S(=O)(=O)N(CC)c2ccc(OC)cc2)s1	i	5	1	-4	35	i	nt	nt	nt
COC(=O)c1cc(-c2ccc(OC)cc2)nc2nc(SC)[nH]c(=O)c12	i	-4	-14	67*	30	i	27	-0.77	nt
Cc1cccc(Oc2ccc(Cl)cc2N)c1	i	11	27	58*	52	i	29	-0.35	nt
COc1ccc(CC(=O)Nc2ccc(-c3cn4ccccc4n3)cc2)cc1OC	i	16	27	8	21	i	nt	nt	nt
CCN(CC(=O)Nc1c(F)cccc1F)C(=O)CCCc1c[nH]c2ccccc12	i	-9	-9	82*	14	i	105*	-0.5	8
C=CC[n+]1ccc(/C=C2\C=Cc3cc(C)ccc3N2CC)c2ccccc21	nt	nt	nt	-37	2	nt	nt	nt	nt
Cc1cc(C)n(CCC(=O)Nc2ccc3c(c2)OCCO3)n1	i	-28	-26	2	22	i	nt	nt	nt
Cc1ccc(NC(=O)CN(C)S(=O)(=O)c2cccs2)c(Br)c1	i	-11	-26	63*	40	i	20	-0.33	nt
COc1ccc(OC)c(CNC(=O)CCCc2cn(C)c3ccccc23)c1	i	-4	14	82*	9	i	96*	0.28	nt
O=C(CCS(=O)(=O)c1cccc2nonc12)N1CCCc2ccccc21	i	0	5	0	-50	i	nt	nt	nt
COC(=O)/C(=C/c1ccc2c(c1)c1ccccc1n2C)NC(=O)c1ccccc1	i	31	73*	83*	1	i	80*	0.53	-3
CCOc1ccc(CCNC(=O)c2nnc(Cc3ccc(F)cc3)o2)cc1OCC	i	-3	-9	102*	14	i	106*	-0.35	10
COc1ccc(Cn2nnnc2CN2CCc3ccccc32)cc1	i	11	-1	1	-13	i	nt	nt	nt
SMILES	CHT inh	HSF1 inhib	HSF1 activator	Lipid droplet	PHOSPHO1 inh	CHT PAM	Lipid drop inh	AML12 cytotox	AML12 tox conf
COc1ccc(-c2nc(NC(=O)Cn3ccc(C(F)(F)F)n3)sc2C)cc1	i	-2	-6	68*	12	i	104*	-0.3	37
CCOc1ccc(CCNC(=O)CCNS(=O)(=O)c2ccc(Br)cc2)cc1OCC	i	3	4	75*	18	i	98*	-0.36	15
COc1ccc(CNc2nc3ccccc3n2C)c(OC)c1	i	24	32	0	-1	i	nt	nt	nt
C=CCn1c(=O)c(C(=O)Nc2ccccc2O)c(O)c2ccccc21	i	14	26	nt	8	i	nt	nt	nt
Cc1cc(C)nc(NS(=O)(=O)c2ccccc2)n1	i	1	8	nt	-8	i	nt	nt	nt
O=C(Cn1c(=O)c2ccccc2n(CC(=O)N2CCCCC2)c1=O)N1CCCCC1	i	-14	-7	-1	8	i	nt	nt	nt
CCOC(=O)c1ccc(NC(=O)CSc2nc3c(c(=O)n2CC)SC(C)C3)cc1 (stereo not given)	i	4	-14	52*	13	i	79*	-0.85	12
CC1CN(CC(=O)Nc2cccc(C(=O)Nc3cccc(C(F)(F)F)c3)c2)CC(C)O1 (stereo not given)	i	-9	5	-1	-7	i	nt	nt	nt
CCn1c(-c2cc(-c3ccc(C)cc3)nc3ccccc23)n[nH]c1=S	i	4	14	4	-68	i	nt	nt	nt
Cc1cc(C)n(-c2nc3c(c(=O)[nH]c(=O)n3C)n2CC(O)COc2ccc(Cl)cc2Cl)n1 (stereo not given)	i	-8	-10	52*	-16	i	-16	0.69	nt
CCC(C)(C)NC(=O)C(c1ccc(OC)cc1)N(CC1CCCO1)C(=O)CCC(=O)Nc1cc(C)on1 (stereo not given)	i	1	-12	79*	3	i	91*	-0.48	11
CCOc1ccccc1NC(=O)CSCC(=O)Nc1ccccc1	i	-2	-11	57*	1	i	96*	1.4	2
Cc1cc2c(cc1S(=O)(=O)Nc1c(C)cccc1C)n(C)c(=O)c(=O)n2C	i	-3	-11	71*	-151	i	92*	-0.12	8
N#C/C(=C\c1ccc(-c2ccccc2[N+](=O)[O-])o1)C(=O)Nc1nc(-c2cccs2)cs1	i	-1	-12	72*	-1	i	101*	-0.47	1
